Laboratory results from paper PMC4133170 (Biochimica et biophysica acta, 2014).

How the values were obtained:
LRP1 [1] = assay: Western blot of LRP1 expression in hCMEC/D3 cells; format: cell-based, human; conditions: 24 h, 100 nM monomeric Aβ40 or 50 nM Aβ42 oligomers, n = 3
Summary of the method: (§1)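 hCMEC/D3 cells (1 × 10⁶ per 100 mm dish) grown to 70% confluence, then given 24 h of control media, 100 nM Aβ40 monomer, 50 nM Aβ42 oligomer or both. Lysed in RIPA with protease inhibitors; 25 μg protein on 8% Bis-Tris/MOPS gel, nitrocellulose, 2% BSA block. Overnight primary: LRP1 1:1500, RAGE 1:200, GAPDH 1:3000. HRP secondary 1:5000; bands quantified; three independent blots.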

RAGE = assay: Western blot of RAGE expression in hCMEC/D3 cells; format: cell-based, human; conditions: 24 h, 100 nM monomeric Aβ40 or 50 nM Aβ42 oligomers, n = 3
Summary of the method: as §1

hCMEC/D3 cells = assay: MTT cytotoxicity assay; format: cell-based, human
LRP1 [2] = conditions: in vivo administration of 100 μg over 26 h, FVB wild type mice; cited from earlier work

Substance: Aβ40 monomer: synthetic Aβ40 peptide (AnaSpec), HFIP film dissolved in media and used immediately
- reduction of LRP1 expression (LRP1 [1]): not observed
- alteration in RAGE protein expression (RAGE): did not show any significant alterations
- decrease in viability of hCMEC/D3 (MTT) (hCMEC/D3 cells; 24 h treatment with 250 nM Aβ40 monomer, mean of n = 3 independent experiments): 14–17%
- MTT assay result versus control (hCMEC/D3 cells; 24 h treatment, Aβ40 monomers at 50 and 100 nM, n = 3): comparable to control treated cells

Substance: Aβ42 monomers: human sequence Aβ42 monomers administered in vivo in a cited study
- LRP1 expression in brain tissue (LRP1 [2]): significant reduction in LRP1 expression
